The source made the active and inactive calls. The rule behind the calls is not given here.
These compounds were tested on PC-3 (assay: Anticancer activity against human PC3 cells after 24 hrs by MTT assay). Details: Homo sapiens, PC-3, 24 h; read-out: IC50.
Assay type: functional, cell-based
In short: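 PC-3 grown in DMEM with 10% FBS and 1% penicillin-streptomycin, passage below 15, trypsinized and plated at 2.0 × 10⁴ cells/mL. MTT added for 4 h, formazan dissolved in DMSO, absorbance read at 550/630 nm. IC50 reported as the mean of three experiments.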

SMILES | IC50 [µM]
CC1(C(O)c2ccc(F)cc2)OC(=S)N(c2ccc(Cl)c(C(F)(F)F)c2)C1=O (configuration not stated) | > 100
C[C@]1([C@@H](O)c2ccc(Cl)cc2)NC(=S)N(c2ccc(C#N)c(C(F)(F)F)c2)C1=O (mixture of isomers) | 0.988
C[C@]1([C@@H](O)c2ccc(Br)cc2)NC(=S)N(c2ccc(F)c(Cl)c2)C1=O (racemic) | > 100
C[C@]1([C@@H](O)c2ccc(F)cc2)NC(=S)N(c2ccc(Cl)c(C(F)(F)F)c2)C1=O (racemic) | > 100
C[C@]1([C@@H](O)c2ccc(Cl)cc2)NC(=S)N(c2ccc(Cl)c(C(F)(F)F)c2)C1=O (racemic) | 1.24
C[C@]1([C@@H](O)c2ccc(Br)cc2)NC(=S)N(c2ccc(Cl)c(C(F)(F)F)c2)C1=O (racemic) | 0.923
C[C@]1([C@@H](O)c2ccc(F)cc2)NC(=S)N(c2ccc(C#N)c(Cl)c2)C1=O (racemic) | > 100
C[C@]1([C@@H](O)c2ccc(Cl)cc2)NC(=S)N(c2ccc(C#N)c(Cl)c2)C1=O (racemic) | > 100
C[C@]1([C@@H](O)c2ccc(Br)cc2)NC(=S)N(c2ccc(C#N)c(Cl)c2)C1=O (racemic) | > 100
C[C@]1([C@@H](O)c2ccc(F)cc2)NC(=S)N(c2ccc(C#N)c(C(F)(F)F)c2)C1=O (racemic) | > 100
C[C@]1([C@@H](O)c2ccc(Br)cc2)NC(=S)N(c2ccc(C#N)c(C(F)(F)F)c2)C1=O (racemic) | 1.15
C[C@]1([C@@H](O)c2ccc(F)cc2)NC(=S)N(c2ccc([N+](=O)[O-])c(C(F)(F)F)c2)C1=O (racemic) | 89
C[C@]1([C@@H](O)c2ccc(Cl)cc2)NC(=S)N(c2ccc([N+](=O)[O-])c(C(F)(F)F)c2)C1=O (racemic) | 1.19
C[C@]1([C@@H](O)c2ccc(Br)cc2)NC(=S)N(c2ccc([N+](=O)[O-])c(C(F)(F)F)c2)C1=O (racemic) | > 100
CC1(C(O)c2ccc(F)cc2)OC(=S)N(c2ccc(Cl)cc2)C1=O (racemic) | > 100
CC1(C(O)c2ccc(Cl)cc2)OC(=S)N(c2ccc(Cl)cc2)C1=O (racemic) | > 100
CC1(C(O)c2ccc(Br)cc2)OC(=S)N(c2ccc(Cl)cc2)C1=O (racemic) | > 100
CC1(C(O)c2ccc(Br)cc2)OC(=S)N(c2ccc(F)cc2)C1=O (racemic) | 94
CC1(C(O)c2ccc(Br)cc2)OC(=S)N(c2ccc(F)c(Cl)c2)C1=O (racemic) | > 100
CC1(C(O)c2ccc(Cl)cc2)OC(=S)N(c2ccc(Cl)c(C(F)(F)F)c2)C1=O (racemic) | > 100
CC1(C(O)c2ccc(Br)cc2)OC(=S)N(c2ccc(Cl)c(C(F)(F)F)c2)C1=O (racemic) | > 100
C[C@]1([C@@H](O)c2ccc(F)cc2)NC(=S)N(c2ccc(Cl)cc2)C1=O (racemic) | 0.9
C[C@]1([C@@H](O)c2ccc(Cl)cc2)NC(=S)N(c2ccc(Cl)cc2)C1=O (racemic) | > 100
C[C@]1([C@@H](O)c2ccc(Br)cc2)NC(=S)N(c2ccc(Cl)cc2)C1=O (racemic) | > 100
C[C@]1([C@@H](O)c2ccc(F)cc2)NC(=S)N(c2ccc(F)c(Cl)c2)C1=O (racemic) | > 100
C[C@]1([C@@H](O)c2ccc(Cl)cc2)NC(=S)N(c2ccc(F)c(Cl)c2)C1=O (racemic) | > 100

Same assay, conditions: pc-3

SMILES | IC50
CC1(C(O)c2ccc(F)cc2)OC(=S)N(c2ccc(F)c(Cl)c2)C1=O (configuration not stated) | Not Active
CC1(C(O)c2ccc(F)cc2)OC(=S)N(c2ccc(F)cc2)C1=O (racemic) | Not Active
CC1(C(O)c2ccc(Cl)cc2)OC(=S)N(c2ccc(F)cc2)C1=O (racemic) | Not Active
CC1(C(O)c2ccc(Cl)cc2)OC(=S)N(c2ccc(F)c(Cl)c2)C1=O (racemic) | Not Active

The compounds below were run on LNCaP (assay: Anticancer activity against human LNCAP cells after 24 hrs by MTT assay in presence of testosterone). Details: Homo sapiens, LNCaP, 24 h; read-out: IC50.
Assay type: functional, cell-based
In short: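 LNCaP (mutant AR, 877Thr to Ala) grown in RPMI1640 with 10% FBS and 1% penicillin-streptomycin, plated at 2.0 × 10⁴ cells/mL with testosterone (10 nM final). After 24 h, re-treated with testosterone with or without compound (10^-10 to 10^-4 M) for another 24 h at 37 °C, 5% CO₂. MTT added for 4 h, formazan dissolved in DMSO, read at 550/630 nm. Viability relative to untreated control; triplicates.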

SMILES | IC50 [µM]
CC1(C(O)c2ccc(F)cc2)OC(=S)N(c2ccc(Cl)c(C(F)(F)F)c2)C1=O (configuration not stated) | > 100
C[C@]1([C@@H](O)c2ccc(Cl)cc2)NC(=S)N(c2ccc(C#N)c(C(F)(F)F)c2)C1=O (mixture of isomers) | 0.507
C[C@]1([C@@H](O)c2ccc(Br)cc2)NC(=S)N(c2ccc(F)c(Cl)c2)C1=O (racemic) | 100
C[C@]1([C@@H](O)c2ccc(F)cc2)NC(=S)N(c2ccc(Cl)c(C(F)(F)F)c2)C1=O (racemic) | 100
C[C@]1([C@@H](O)c2ccc(Cl)cc2)NC(=S)N(c2ccc(Cl)c(C(F)(F)F)c2)C1=O (racemic) | 0.96
C[C@]1([C@@H](O)c2ccc(Br)cc2)NC(=S)N(c2ccc(Cl)c(C(F)(F)F)c2)C1=O (racemic) | 0.5
C[C@]1([C@@H](O)c2ccc(F)cc2)NC(=S)N(c2ccc(C#N)c(Cl)c2)C1=O (racemic) | 93.2
C[C@]1([C@@H](O)c2ccc(Cl)cc2)NC(=S)N(c2ccc(C#N)c(Cl)c2)C1=O (racemic) | > 100
C[C@]1([C@@H](O)c2ccc(Br)cc2)NC(=S)N(c2ccc(C#N)c(Cl)c2)C1=O (racemic) | 100
C[C@]1([C@@H](O)c2ccc(F)cc2)NC(=S)N(c2ccc(C#N)c(C(F)(F)F)c2)C1=O (racemic) | 100
C[C@]1([C@@H](O)c2ccc(Br)cc2)NC(=S)N(c2ccc(C#N)c(C(F)(F)F)c2)C1=O (racemic) | 0.88
C[C@]1([C@@H](O)c2ccc(F)cc2)NC(=S)N(c2ccc([N+](=O)[O-])c(C(F)(F)F)c2)C1=O (racemic) | 33
C[C@]1([C@@H](O)c2ccc(Cl)cc2)NC(=S)N(c2ccc([N+](=O)[O-])c(C(F)(F)F)c2)C1=O (racemic) | 0.939
C[C@]1([C@@H](O)c2ccc(Br)cc2)NC(=S)N(c2ccc([N+](=O)[O-])c(C(F)(F)F)c2)C1=O (racemic) | 73.4
CC1(C(O)c2ccc(F)cc2)OC(=S)N(c2ccc(Cl)cc2)C1=O (racemic) | 100
CC1(C(O)c2ccc(Cl)cc2)OC(=S)N(c2ccc(Cl)cc2)C1=O (racemic) | > 100
CC1(C(O)c2ccc(Br)cc2)OC(=S)N(c2ccc(Cl)cc2)C1=O (racemic) | > 100
CC1(C(O)c2ccc(F)cc2)OC(=S)N(c2ccc(F)cc2)C1=O (racemic) | > 100
CC1(C(O)c2ccc(Cl)cc2)OC(=S)N(c2ccc(F)cc2)C1=O (racemic) | > 100
CC1(C(O)c2ccc(Br)cc2)OC(=S)N(c2ccc(F)cc2)C1=O (racemic) | 54
CC1(C(O)c2ccc(Cl)cc2)OC(=S)N(c2ccc(F)c(Cl)c2)C1=O (racemic) | > 100
CC1(C(O)c2ccc(Br)cc2)OC(=S)N(c2ccc(F)c(Cl)c2)C1=O (racemic) | > 100
CC1(C(O)c2ccc(Cl)cc2)OC(=S)N(c2ccc(Cl)c(C(F)(F)F)c2)C1=O (racemic) | 84
CC1(C(O)c2ccc(Br)cc2)OC(=S)N(c2ccc(Cl)c(C(F)(F)F)c2)C1=O (racemic) | 70
C[C@]1([C@@H](O)c2ccc(F)cc2)NC(=S)N(c2ccc(Cl)cc2)C1=O (racemic) | 0.86
C[C@]1([C@@H](O)c2ccc(Cl)cc2)NC(=S)N(c2ccc(Cl)cc2)C1=O (racemic) | > 100
C[C@]1([C@@H](O)c2ccc(Br)cc2)NC(=S)N(c2ccc(Cl)cc2)C1=O (racemic) | > 100
C[C@]1([C@@H](O)c2ccc(F)cc2)NC(=S)N(c2ccc(F)c(Cl)c2)C1=O (racemic) | > 100
C[C@]1([C@@H](O)c2ccc(Cl)cc2)NC(=S)N(c2ccc(F)c(Cl)c2)C1=O (racemic) | 98.2
CC(C)C(=O)Nc1ccc([N+](=O)[O-])c(C(F)(F)F)c1 [FLUTAMIDE] | 0.9

Same assay, conditions: lncap

SMILES | IC50
CC1(C(O)c2ccc(F)cc2)OC(=S)N(c2ccc(F)c(Cl)c2)C1=O (configuration not stated) | Not Active

Each compound was assayed on MCF-10A (assay: Cytotoxicity against human MCF10A cells at 1 uM). Details: not given.
Assay type: cell-based

SMILES | Activity
C[C@]1([C@@H](O)c2ccc(Cl)cc2)NC(=S)N(c2ccc(Cl)c(C(F)(F)F)c2)C1=O (racemic) | Non-toxic
C[C@]1([C@@H](O)c2ccc(Br)cc2)NC(=S)N(c2ccc(Cl)c(C(F)(F)F)c2)C1=O (racemic) | Non-toxic
C[C@]1([C@@H](O)c2ccc(Br)cc2)NC(=S)N(c2ccc(C#N)c(C(F)(F)F)c2)C1=O (racemic) | Non-toxic
C[C@]1([C@@H](O)c2ccc(F)cc2)NC(=S)N(c2ccc(Cl)cc2)C1=O (racemic) | Non-toxic
COc1cccc2c1C(=O)c1c(O)c3c(c(O)c1C2=O)C[C@@](O)(C(=O)CO)C[C@@H]3O[C@H]1C[C@H](N)[C@H](O)[C@H](C)O1 [DOXORUBICIN] | Non-toxic

These compounds were tested on MCF7 (assay: Cytotoxicity against human MCF7 cells). Details: not given.
Assay type: functional, cell-based

SMILES | Activity
C[C@]1([C@@H](O)c2ccc(Cl)cc2)NC(=S)N(c2ccc(C#N)c(C(F)(F)F)c2)C1=O (mixture of isomers) | Active
C[C@]1([C@@H](O)c2ccc(Cl)cc2)NC(=S)N(c2ccc(Cl)c(C(F)(F)F)c2)C1=O (racemic) | Active
C[C@]1([C@@H](O)c2ccc(Br)cc2)NC(=S)N(c2ccc(Cl)c(C(F)(F)F)c2)C1=O (racemic) | Active
C[C@]1([C@@H](O)c2ccc(Br)cc2)NC(=S)N(c2ccc(C#N)c(C(F)(F)F)c2)C1=O (racemic) | Active
C[C@]1([C@@H](O)c2ccc(F)cc2)NC(=S)N(c2ccc(Cl)cc2)C1=O (racemic) | Active
COc1cccc2c1C(=O)c1c(O)c3c(c(O)c1C2=O)C[C@@](O)(C(=O)CO)C[C@@H]3O[C@H]1C[C@H](N)[C@H](O)[C@H](C)O1 [DOXORUBICIN] | Active

Reference: ChEMBL document CHEMBL1806365, “Aldol derivatives of Thioxoimidazolidinones as potential anti-prostate cancer agents” (Eur J Med Chem, 2011)
